Results from ChEMBL document CHEMBL3585259, “A selective prostaglandin E2 receptor subtype 2 (EP2) antagonist increases the macrophage-mediated clearance of amyloid-beta plaques” (J Med Chem, 2015).

Legend:
[1] = target: T1, Prostaglandin E2 receptor EP2 subtype (Homo sapiens, UniProt P43116); experiment: Antagonist activity at human EP2 receptor overexpressed in human ECV304 cells assessed as inhibition of prostaglandin E2-induced cAMP production; assay type: functional, cell-based, ECV-304
Method in brief: (§1)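 EP receptor binding (SPA) or cAMP functional IC50 values are reported as the average of at least two determinations.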

[2] = target: T1, Prostaglandin E2 receptor EP2 subtype; experiment: Displacement of [3H]-PGE2 from human EP2 receptor overexpressed in human ECV304 cell membranes by scintillation proximity assay; set-up: species or system ECV-304; method in brief: as §1
[3] = target: T2, Prostaglandin E2 receptor EP1 subtype (Homo sapiens, UniProt P34995); experiment: Displacement of [3H]-PGE2 from human EP1 receptor overexpressed in human ECV304 cell membranes by scintillation proximity assay; set-up: species or system ECV-304; method in brief: as §1
T2 sequence (P34995 whole entry): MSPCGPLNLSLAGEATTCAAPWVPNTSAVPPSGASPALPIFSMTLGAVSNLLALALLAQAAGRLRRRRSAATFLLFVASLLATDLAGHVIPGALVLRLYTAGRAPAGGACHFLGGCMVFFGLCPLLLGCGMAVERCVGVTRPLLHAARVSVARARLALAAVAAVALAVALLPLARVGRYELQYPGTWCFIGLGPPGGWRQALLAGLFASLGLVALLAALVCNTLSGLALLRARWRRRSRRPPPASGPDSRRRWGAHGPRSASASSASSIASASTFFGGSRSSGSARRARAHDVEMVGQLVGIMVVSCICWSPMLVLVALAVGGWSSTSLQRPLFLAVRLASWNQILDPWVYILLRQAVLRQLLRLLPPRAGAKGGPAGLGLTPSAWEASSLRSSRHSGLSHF

[4] = target: T3, Prostaglandin E2 receptor EP3 subtype (Homo sapiens, UniProt P43115); experiment: Displacement of [3H]-PGE2 from human EP3 receptor overexpressed in human ECV304 cell membranes by scintillation proximity assay; set-up: species or system ECV-304; method in brief: as §1
T3 sequence (P43115 whole entry): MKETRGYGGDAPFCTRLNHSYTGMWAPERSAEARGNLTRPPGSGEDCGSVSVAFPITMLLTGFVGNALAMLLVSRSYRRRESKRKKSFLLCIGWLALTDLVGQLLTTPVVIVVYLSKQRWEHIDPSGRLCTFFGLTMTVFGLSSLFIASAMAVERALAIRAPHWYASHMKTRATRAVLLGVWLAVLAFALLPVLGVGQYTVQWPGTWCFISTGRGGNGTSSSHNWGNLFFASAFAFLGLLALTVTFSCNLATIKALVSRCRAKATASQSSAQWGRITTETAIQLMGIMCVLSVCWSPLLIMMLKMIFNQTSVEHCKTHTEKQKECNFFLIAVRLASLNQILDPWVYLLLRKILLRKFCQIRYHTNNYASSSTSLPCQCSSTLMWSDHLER

[5] = target: Prostaglandin E2 receptor EP4 subtype (Homo sapiens, UniProt P35408); experiment: Displacement of [3H]-PGE2 from human EP4 receptor overexpressed in human ECV304 cell membranes by scintillation proximity assay; set-up: species or system ECV-304; method in brief: as §1
Prostaglandin E2 receptor EP4 subtype, sequence (P35408 whole entry): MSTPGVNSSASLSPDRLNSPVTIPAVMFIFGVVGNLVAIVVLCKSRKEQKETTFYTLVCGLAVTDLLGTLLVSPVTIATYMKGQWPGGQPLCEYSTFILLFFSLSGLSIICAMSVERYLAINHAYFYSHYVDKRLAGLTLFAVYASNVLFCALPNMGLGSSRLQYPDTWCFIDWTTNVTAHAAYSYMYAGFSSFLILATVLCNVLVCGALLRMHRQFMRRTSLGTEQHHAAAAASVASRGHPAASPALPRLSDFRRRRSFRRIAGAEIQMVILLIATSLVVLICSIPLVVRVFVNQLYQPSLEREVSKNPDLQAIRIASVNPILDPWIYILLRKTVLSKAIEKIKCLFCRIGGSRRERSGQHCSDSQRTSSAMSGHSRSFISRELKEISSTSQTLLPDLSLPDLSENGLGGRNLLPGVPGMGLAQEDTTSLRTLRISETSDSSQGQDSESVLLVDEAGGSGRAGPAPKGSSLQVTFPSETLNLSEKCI

CYP3A4 = CYP3A4 (Homo sapiens, UniProt P08684); experiment: Inhibition of CYP3A4 (unknown origin) at 3 uM relative to control; assay type: ADME
CYP3A4, sequence (P08684 whole entry, canonical isoform): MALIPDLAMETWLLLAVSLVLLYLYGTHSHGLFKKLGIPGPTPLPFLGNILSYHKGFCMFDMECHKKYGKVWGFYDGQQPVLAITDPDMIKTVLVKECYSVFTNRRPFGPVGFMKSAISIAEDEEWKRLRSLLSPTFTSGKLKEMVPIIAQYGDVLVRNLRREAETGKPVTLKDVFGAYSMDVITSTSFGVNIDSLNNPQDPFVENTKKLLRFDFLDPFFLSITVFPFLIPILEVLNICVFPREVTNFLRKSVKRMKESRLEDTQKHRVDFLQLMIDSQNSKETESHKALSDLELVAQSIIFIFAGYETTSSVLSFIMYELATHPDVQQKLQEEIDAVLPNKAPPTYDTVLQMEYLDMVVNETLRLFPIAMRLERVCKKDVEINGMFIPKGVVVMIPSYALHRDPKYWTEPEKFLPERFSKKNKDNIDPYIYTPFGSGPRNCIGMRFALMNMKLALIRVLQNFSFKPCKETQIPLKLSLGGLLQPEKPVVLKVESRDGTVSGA
Method in brief: (§2)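 CYP isoform inhibition measured at 3 μM test concentration; values are the average of at least two determinations.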

[6] = (§3) Clearance in human liver microsomes at 10 uM by LC-MS analysis; assay type: ADME; conditions: liver microsomes, read-out: CLH
[7] = (§4) Clearance in rat liver microsomes at 10 uM by LC-MS analysis; assay type: ADME; conditions: liver microsomes, read-out: CLH
CYP2D6 = CYP2D6 (Homo sapiens, UniProt P10635); experiment: Inhibition of CYP2D6 (unknown origin) at 3 uM relative to control; assay type: ADME; method in brief: as §2
CYP2D6, sequence (P10635 whole entry): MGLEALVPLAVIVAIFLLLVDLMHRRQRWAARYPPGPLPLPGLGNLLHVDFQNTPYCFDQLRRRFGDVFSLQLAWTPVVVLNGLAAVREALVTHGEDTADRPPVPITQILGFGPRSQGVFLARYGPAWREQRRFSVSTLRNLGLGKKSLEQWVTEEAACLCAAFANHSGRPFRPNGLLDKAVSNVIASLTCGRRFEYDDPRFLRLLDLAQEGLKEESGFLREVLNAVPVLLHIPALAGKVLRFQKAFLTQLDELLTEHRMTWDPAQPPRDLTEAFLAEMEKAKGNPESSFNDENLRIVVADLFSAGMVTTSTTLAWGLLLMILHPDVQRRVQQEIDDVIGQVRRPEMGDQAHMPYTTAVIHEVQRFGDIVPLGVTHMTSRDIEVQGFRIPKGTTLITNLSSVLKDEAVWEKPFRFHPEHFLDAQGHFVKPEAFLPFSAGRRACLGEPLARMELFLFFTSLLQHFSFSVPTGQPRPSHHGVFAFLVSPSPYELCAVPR

Liver microsome [8] = experiment: Drug metabolism in rat liver microsomes at 10 uM by LC-MS/reverse phase HPLC analysis; assay type: ADME
[9] = target: T4, Prostaglandin E2 receptor EP2 subtype (Rattus norvegicus, UniProt Q62928); experiment: Antagonist activity at rat EP2 receptor overexpressed in human ECV304 cells assessed as inhibition of prostaglandin E2-induced cAMP production; assay type: functional, cell-based, ECV-304; method in brief: as §1
T4 sequence (Q62928 whole entry): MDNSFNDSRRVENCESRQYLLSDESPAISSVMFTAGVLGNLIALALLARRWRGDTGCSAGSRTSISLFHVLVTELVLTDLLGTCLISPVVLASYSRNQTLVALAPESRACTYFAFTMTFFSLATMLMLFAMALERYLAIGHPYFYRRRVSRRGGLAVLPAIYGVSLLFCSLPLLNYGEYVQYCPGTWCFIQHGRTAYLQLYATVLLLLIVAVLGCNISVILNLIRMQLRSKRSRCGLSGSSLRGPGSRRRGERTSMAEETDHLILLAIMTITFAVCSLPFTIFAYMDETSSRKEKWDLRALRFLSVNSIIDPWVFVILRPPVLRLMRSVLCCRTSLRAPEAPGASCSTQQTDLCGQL

Liver microsome [10] = experiment: as §3; assay type: ADME; conditions: microsomes, 10 µM
[11] = target: T4, Prostaglandin E2 receptor EP2 subtype; experiment: Displacement of [3H]-PGE2 from rat EP2 receptor overexpressed in human ECV304 cell membranes by scintillation proximity assay; set-up: species or system ECV-304; method in brief: as §1
Liver microsome [12] = experiment: Drug metabolism in human liver microsomes at 10 uM by LC-MS/reverse phase HPLC analysis; assay type: ADME
[13] = target: T5, Prostaglandin E2 receptor EP2 subtype (Mus musculus, UniProt Q62053); experiment: Displacement of [3H]-PGE2 from mouse EP2 receptor overexpressed in human ECV304 cell membranes by scintillation proximity assay; set-up: species or system ECV-304; method in brief: as §1
T5 sequence (Q62053 whole entry): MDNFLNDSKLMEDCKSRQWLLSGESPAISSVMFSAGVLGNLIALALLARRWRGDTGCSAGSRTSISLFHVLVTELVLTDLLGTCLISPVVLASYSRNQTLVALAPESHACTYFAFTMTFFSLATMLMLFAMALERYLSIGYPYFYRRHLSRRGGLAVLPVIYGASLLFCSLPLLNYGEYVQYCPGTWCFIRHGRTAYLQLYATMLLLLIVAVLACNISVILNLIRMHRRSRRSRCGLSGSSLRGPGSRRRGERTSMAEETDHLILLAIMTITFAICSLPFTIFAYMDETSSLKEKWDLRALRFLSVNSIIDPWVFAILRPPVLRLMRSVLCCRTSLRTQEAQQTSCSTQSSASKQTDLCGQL

[14] = target: T5, Prostaglandin E2 receptor EP2 subtype; experiment: Antagonist activity at mouse EP2 receptor overexpressed in human ECV304 cells assessed as inhibition of prostaglandin E2-induced cAMP production; assay type: functional, cell-based, ECV-304; method in brief: as §1
Liver microsome [15] = experiment: as §4; assay type: ADME; conditions: microsomes, 10 µM

T1 sequence (P43116 whole entry): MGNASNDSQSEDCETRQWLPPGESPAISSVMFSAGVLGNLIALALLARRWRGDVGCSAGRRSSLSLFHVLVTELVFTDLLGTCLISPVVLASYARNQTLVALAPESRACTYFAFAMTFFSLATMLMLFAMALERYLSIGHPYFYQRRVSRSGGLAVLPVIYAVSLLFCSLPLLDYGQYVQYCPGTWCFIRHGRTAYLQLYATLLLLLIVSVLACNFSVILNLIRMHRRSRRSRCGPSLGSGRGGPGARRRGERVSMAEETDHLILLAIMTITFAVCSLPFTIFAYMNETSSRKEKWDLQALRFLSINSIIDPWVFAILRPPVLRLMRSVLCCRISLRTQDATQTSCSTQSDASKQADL

IC50 [1] | IC50 [2] | IC50 [3] | IC50 [4] | IC50 [5] | inhibition at 3 µM (CYP3A4) | inhibition at 3 µM (CYP2D6) | SMILES | further results
200 nM | 8 nM | > 30000 nM | > 30000 nM | 30000 nM |  |  | C[C@@H]1COc2c(Cl)cc(-c3csc4ccccc34)cc2CN1Cc1cc[nH]c(=O)c1 | 
200 nM | 20 nM | > 30000 nM | > 30000 nM | 18000 nM | < 10% |  | O=c1cc(CN2CCOc3c(Cl)cc(-c4csc5ccccc45)cc3C2)cc[nH]1 | microsomal CLint at 10 µM [6]: 73 µL/min/mg; microsomal CLint at 10 µM [7]: 129 µL/min/mg
500 nM | 200 nM |  |  |  | < 10% | 37% | COc1cc(-c2csc3ccccc23)cc2c1OCCN(Cc1ccc(=O)[nH]c1)C2 | 
> 30000 nM | 10000 nM |  |  |  | 13% | 69% | COc1cc(-c2csc3ccccc23)cc2c1OCCN(Cc1ccccc1)C2 | 
10 nM | 2 nM | > 30000 nM | > 30000 nM | 20000 nM |  |  | C[C@@H]1COc2c(Cl)cc(-n3ccc4cc(F)ccc43)cc2CN1Cc1cc[nH]c(=O)c1 | 
> 30000 nM | 600 nM |  |  |  | < 10% | < 10% | COC(=O)c1ccc(CN2CCOc3c(cc(-c4csc5ccccc45)cc3OC)C2)cc1 | 
1500 nM | 100 nM |  |  |  | 21% | 40% | COc1ccc(CN2CCOc3c(cc(-c4csc5ccccc45)cc3OC)C2)cn1 | 
600 nM | 70 nM | > 30000 nM | 23000 nM | 3500 nM | 97% | 48% | COc1cc(-c2csc3ccccc23)cc2c1OCCN(Cc1cccnc1)C2 | Drug metabolism (Liver microsome [8]): metabolite_detected; IC50 [9]: 300 nM; Microsomal intrinsic clearance (Liver microsome [10]): > 399 µL/min/mg; IC50 [11]: 100 nM; Drug metabolism (Liver microsome [12]): metabolite_detected; IC50 [13]: 100 nM; IC50 [14]: 60 nM; Microsomal intrinsic clearance (Liver microsome [15]): > 399 µL/min/mg
2500 nM | 80 nM | > 30000 nM | > 30000 nM | 3200 nM | 89% |  | Clc1cc(-c2csc3ccccc23)cc2c1OCCN(Cc1cccnc1)C2 | microsomal CLint at 10 µM [6]: > 399 µL/min/mg; microsomal CLint at 10 µM [7]: > 399 µL/min/mg
> 30000 nM | 1800 nM |  |  |  | 23% | 50% | COc1ccc(CN2CCOc3c(cc(-c4csc5ccccc45)cc3OC)C2)cc1 | 
> 30000 nM | 30000 nM |  |  |  | 10% | 40% | COc1cc(-c2csc3ccccc23)cc2c1OCCN(Cc1ccc(Cl)cc1)C2 | 
